Laboratory results from ChEMBL document CHEMBL2086300, “Synthesis and biological evaluation of imidazo[4,5-b]pyridine and 4-heteroaryl-pyrimidine derivatives as anti-cancer agents” (Eur J Med Chem, 2012).
Calls of active or inactive are those of the source. The calls are words filed in the database; no cut-off is given here.

Experiments:
[1] = test system: HCT-116; test: Antiproliferative activity against human HCT116 cells after 72 hrs by MTT assay; format: functional; details: HCT-116, 72 h
Outline: (§1)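 HCT-116 and MCF-7 cells kept in RPMI-1640 plus 10% FBS. Cells exposed to compound for 72 h and read by MTT. GI50 obtained by non-linear regression.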

[2] = test system: MCF7; test: Antiproliferative activity against human MCF7 cells after 72 hrs by MTT assay; format: functional; details: MCF7, 72 h; outline: as §1
[3] = biological target: Cyclin-dependent kinase 1/cyclin B1 (Homo sapiens, UniProt P06493); test: Inhibition of CDK1/cyclin B by radiometric assay; format: protein-complex assay
Outline: (§2)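 Radiometric kinase assay run as an outsourced profiling service. IC50 taken from 10-point dose-response curves. Apparent Ki calculated from IC50 and the kinase-specific Km(ATP). Data are means of two replicates.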

[4] = biological target: CDK9/cyclin T1 (Homo sapiens, UniProt P50750); test: Inhibition of CDK9/cyclin-T1 by radiometric assay; format: protein-complex assay; outline: as §2
[5] = biological target: Cyclin-dependent kinase 7/ cyclin H (Homo sapiens, UniProt P50613); test: Inhibition of CDK7/cyclin-H by radiometric assay; format: protein-complex assay; outline: as §2
[6] = Selectivity ratio of Ki for CDK1/cyclin B to Ki for CDK9/cyclin-T1
Outline: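 Ratio of apparent Ki values for CDK1/cyclin B and CDK9/cyclin-T1. Each Ki comes from a radiometric assay, converted from 10-point-curve IC50 using Km(ATP), mean of two replicates.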

[7] = test system: HCT-116; test: Induction of apoptosis in human HCT116 cells assessed as down-regulation of Mcl-1 level at 5 to 50 uM after 24 hrs Western blot analysis; format: functional, cell-based
Outline: (§3)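 HCT-116 cells cultured with 5, 25 or 50 µM for 24 h. Lysates analysed by western blot, with β-actin as internal control.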

[8] = test system: HCT-116; test: Cell cycle arrest in human HCT116 cells assessed as accumulation at pre-G1 phase at 10 times GI50 after 24 hrs by propidium iodide staining based flow cytometry; format: functional
Outline: (§4)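 HCT-116 cells treated for 24 h at GI50, 5 × GI50 or 10 × GI50 multiples. Cells fixed and stained with propidium iodide, then DNA content read by flow cytometry. Pre-G1 fraction taken as the dead-cell population.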

[9] = test system: HCT-116; test: Induction of apoptosis in human HCT116 cells assessed as induction of PARP cleavage at 5 to 50 uM after 24 hrs Western blot analysis; format: functional, cell-based; outline: as §3
[10] = test system: HCT-116; test: Induction of apoptosis in human HCT116 cells assessed as increase of caspase-3/7 activity at 5 to 10 times GI50 after 24 hrs; format: functional, cell-based
[11] = biological target: Cyclin-dependent kinase 7/ cyclin H (Homo sapiens) (UniProt P51946+P50613); test: Inhibition of CDK7/cyclin-H in human HCT116 cells assessed as RNAPII CTD phosphorylation at Ser-5 at 5 to 50 uM after 24 hrs by Western blotting analysis; format: cell-based; details: HCT-116; outline: as §3
[12] = test system: HCT-116; test: Cell cycle arrest in human HCT116 cells at 5 times GI50 after 24 hrs by propidium iodide staining based flow cytometry; format: functional; outline: as §4
[13] = biological target: CDK9/cyclin T1 (Homo sapiens) (UniProt O60563+P50750); test: Inhibition of CDK9/cyclin-T1 in human HCT116 cells assessed as RNAPII CTD phosphorylation at Ser-2 at 5 to 50 uM after 24 hrs by Western blotting analysis; format: cell-based; details: HCT-116; outline: as §3
[14] = test system: HCT-116; test: Cell cycle arrest in human HCT116 cells at GI50 after 24 hrs by propidium iodide staining based flow cytometry; format: functional; outline: as §4
[15] = test system: HCT-116; test: Induction of apoptosis in human HCT116 cells assessed as increase of caspase-3/7 activity at GI50 after 24 hrs; format: functional, cell-based

Cyclin-dependent kinase 7/ cyclin H, sequence (P51946 whole entry): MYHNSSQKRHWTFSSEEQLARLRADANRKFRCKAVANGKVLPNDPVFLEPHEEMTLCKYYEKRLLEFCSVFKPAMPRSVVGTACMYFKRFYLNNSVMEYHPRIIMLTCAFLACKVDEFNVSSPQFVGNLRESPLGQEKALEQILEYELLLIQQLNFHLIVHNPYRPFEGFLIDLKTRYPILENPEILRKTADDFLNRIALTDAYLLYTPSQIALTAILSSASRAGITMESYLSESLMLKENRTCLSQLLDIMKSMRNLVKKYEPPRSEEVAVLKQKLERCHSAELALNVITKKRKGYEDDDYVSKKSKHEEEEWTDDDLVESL
Cyclin-dependent kinase 7/ cyclin H, sequence (P50613 whole entry): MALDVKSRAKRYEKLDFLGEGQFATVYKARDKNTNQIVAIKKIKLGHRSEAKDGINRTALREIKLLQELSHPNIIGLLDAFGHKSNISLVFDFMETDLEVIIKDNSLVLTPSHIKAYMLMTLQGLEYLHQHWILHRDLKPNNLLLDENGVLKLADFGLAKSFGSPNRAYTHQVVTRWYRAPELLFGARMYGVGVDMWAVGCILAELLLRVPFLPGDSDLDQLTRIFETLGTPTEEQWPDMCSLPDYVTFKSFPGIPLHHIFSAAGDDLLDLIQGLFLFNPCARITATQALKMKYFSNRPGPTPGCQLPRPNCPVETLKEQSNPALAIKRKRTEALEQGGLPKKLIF
Cyclin-dependent kinase 1/cyclin B1, sequence (P06493 whole entry): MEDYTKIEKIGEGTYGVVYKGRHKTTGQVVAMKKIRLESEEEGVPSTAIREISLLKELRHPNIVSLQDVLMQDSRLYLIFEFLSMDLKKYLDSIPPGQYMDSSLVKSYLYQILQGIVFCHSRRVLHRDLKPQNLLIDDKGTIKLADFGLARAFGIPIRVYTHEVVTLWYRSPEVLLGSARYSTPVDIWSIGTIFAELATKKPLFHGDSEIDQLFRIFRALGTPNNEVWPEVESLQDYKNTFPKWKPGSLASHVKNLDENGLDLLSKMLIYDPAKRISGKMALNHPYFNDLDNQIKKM
Cyclin-dependent kinase 1/cyclin B1, sequence (P14635 whole entry, further chain): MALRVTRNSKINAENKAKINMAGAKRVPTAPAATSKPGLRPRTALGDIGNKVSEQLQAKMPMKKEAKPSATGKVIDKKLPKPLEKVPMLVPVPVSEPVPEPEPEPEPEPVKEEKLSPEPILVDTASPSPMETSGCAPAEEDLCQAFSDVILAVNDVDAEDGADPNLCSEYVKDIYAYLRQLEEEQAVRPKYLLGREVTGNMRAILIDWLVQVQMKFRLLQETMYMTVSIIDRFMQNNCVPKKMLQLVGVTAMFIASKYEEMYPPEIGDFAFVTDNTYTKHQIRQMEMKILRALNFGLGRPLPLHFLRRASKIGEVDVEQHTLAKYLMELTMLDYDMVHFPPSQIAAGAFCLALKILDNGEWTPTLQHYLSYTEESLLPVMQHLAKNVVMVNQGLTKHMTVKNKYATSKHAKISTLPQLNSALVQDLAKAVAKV
CDK9/cyclin T1, sequence (O60563 whole entry): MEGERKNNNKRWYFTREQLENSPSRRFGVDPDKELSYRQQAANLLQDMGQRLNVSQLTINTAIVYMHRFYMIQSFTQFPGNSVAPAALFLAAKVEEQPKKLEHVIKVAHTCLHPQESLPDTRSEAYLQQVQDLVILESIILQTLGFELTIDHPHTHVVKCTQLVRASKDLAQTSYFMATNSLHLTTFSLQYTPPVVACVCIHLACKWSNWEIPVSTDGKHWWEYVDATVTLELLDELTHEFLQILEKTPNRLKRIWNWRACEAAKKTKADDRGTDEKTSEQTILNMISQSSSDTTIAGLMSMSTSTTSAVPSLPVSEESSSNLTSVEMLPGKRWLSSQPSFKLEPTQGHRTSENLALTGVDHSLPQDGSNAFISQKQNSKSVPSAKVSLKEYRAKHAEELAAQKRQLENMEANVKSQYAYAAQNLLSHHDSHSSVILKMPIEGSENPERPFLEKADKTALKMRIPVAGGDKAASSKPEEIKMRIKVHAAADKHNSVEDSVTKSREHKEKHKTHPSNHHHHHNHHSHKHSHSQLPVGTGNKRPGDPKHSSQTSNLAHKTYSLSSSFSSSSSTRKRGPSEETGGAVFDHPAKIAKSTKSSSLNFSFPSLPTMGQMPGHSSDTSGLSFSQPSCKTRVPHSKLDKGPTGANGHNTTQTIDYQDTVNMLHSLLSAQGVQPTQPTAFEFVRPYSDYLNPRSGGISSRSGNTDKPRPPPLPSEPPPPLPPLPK
CDK9/cyclin T1, sequence (P50750 whole entry): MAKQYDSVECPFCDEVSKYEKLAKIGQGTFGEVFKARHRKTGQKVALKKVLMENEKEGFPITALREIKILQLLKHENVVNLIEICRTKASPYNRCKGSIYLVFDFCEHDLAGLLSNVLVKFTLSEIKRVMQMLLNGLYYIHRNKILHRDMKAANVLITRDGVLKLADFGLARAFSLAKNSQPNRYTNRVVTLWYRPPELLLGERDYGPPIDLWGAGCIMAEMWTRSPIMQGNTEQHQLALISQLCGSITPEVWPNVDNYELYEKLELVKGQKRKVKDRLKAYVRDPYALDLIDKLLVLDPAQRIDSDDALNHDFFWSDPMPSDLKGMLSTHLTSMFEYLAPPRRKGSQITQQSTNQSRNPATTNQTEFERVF

Structure (SMILES)	GI50 [1]	GI50 [2]	further results
Cn1nc(-c2ccnc(Nc3cccc(O)c3)n2)c2ccccc21	17.2 µM	28.2 µM	–
Cc1ccc(Nc2nc3ncccc3n2Cc2ccccc2)cc1[N+](=O)[O-]	40.4 µM	27.8 µM	–
CCn1nc(-c2ccnc(Nc3cccc(S(N)(=O)=O)c3)n2)c2ccccc21	9.01 µM	7.26 µM	Ki [3]: 0.471 µM; Ki [4]: 0.154 µM; Ki [5]: > 5 µM
Cn1nc(-c2ccnc(Nc3ccc(S(N)(=O)=O)cc3)n2)c2ccccc21	2.28 µM	0.94 µM	Ki [3]: 0.096 µM; Ki [4]: 0.14 µM; Ki [5]: > 5 µM
Clc1ccc(Nc2nc3ncccc3n2Cc2ccccc2)cc1	59.5 µM	48 µM	–
Cc1cccc(Nc2nccc(-c3nn(C)c4ccccc34)n2)c1	9.42 µM	9.15 µM	–
Cn1nc(-c2ccnc(Nc3cccc(Cl)c3)n2)c2ccccc21	6.4 µM	5.97 µM	–
c1ccc(Cn2c(Nc3ccccc3)nc3cccnc32)cc1	60.2 µM	51.8 µM	–
NS(=O)(=O)c1ccc(Nc2nccc(-n3ncc4ccccc43)n2)cc1	0.59 µM	1.87 µM	Ki [3]: 0.028 µM; Ki [4]: 0.091 µM; Ki [5]: 0.328 µM
Cn1nc(-c2ccnc(Nc3cccc([N+](=O)[O-])c3)n2)c2ccccc21	0.49 µM	0.58 µM	–
NS(=O)(=O)c1ccc(Nc2nccc(-n3ncc4cccnc43)n2)cc1	8.04 µM	7.02 µM	–
CCn1nc(-c2ccnc(Nc3cccc(O)c3)n2)c2ccccc21	36.6 µM	33.5 µM	–
Cn1nc(-c2ccnc(Nc3ccc([N+](=O)[O-])cc3)n2)c2ccccc21	8.22 µM	11.8 µM	–
Cn1nc(-c2ccnc(Nc3ccc(O)cc3)n2)c2ccccc21	8.43 µM	8.91 µM	–
Cn1nc(-c2ccnc(Nc3ccc(Cl)cc3)n2)c2ccccc21	8.73 µM	7.83 µM	–
CCn1nc(-c2ccnc(Nc3cccc([N+](=O)[O-])c3)n2)c2ccccc21	2.82 µM	2.31 µM	–
NS(=O)(=O)c1cccc(Nc2nccc(-n3ncc4cccnc43)n2)c1	14.6 µM	6.93 µM	–
Cc1nn(-c2ccnc(Nc3cccc(S(N)(=O)=O)c3)n2)c2ncccc12	24.8 µM	19.9 µM	–
Clc1cccc(Nc2nc3ncccc3n2Cc2ccccc2)c1	36.3 µM	43.5 µM	–

Structure (SMILES)	GI50 [1]	GI50 [2]	further results
Cn1nc(-c2ccnc(Nc3cccc(S(N)(=O)=O)c3)n2)c2ccccc21	1.98 µM	2.27 µM	Ki [3]: 0.061 µM; Ki [4]: 0.098 µM; Ki [5]: > 5 µM
CCn1nc(-c2ccnc(Nc3ccc(O)cc3)n2)c2ccccc21	5.29 µM	5.78 µM	–
CCCn1nc(-c2ccnc(Nc3ccc(O)cc3)n2)c2ccccc21	5.45 µM	3.34 µM	–
CCCn1nc(-c2ccnc(Nc3cccc(S(N)(=O)=O)c3)n2)c2ccccc21	7.95 µM	4.26 µM	Ki [3]: 0.945 µM; Ki [4]: 0.285 µM; Ki [5]: > 5 µM
CCCn1nc(-c2ccnc(Nc3ccc(S(N)(=O)=O)cc3)n2)c2ccccc21	6.74 µM	0.59 µM	Ki [3]: 0.127 µM; Ki [4]: 0.176 µM; Ki [5]: > 5 µM
O=[N+]([O-])c1cccc(Nc2nc3ncccc3n2Cc2ccccc2)c1	41.7 µM	24.2 µM	–
NS(=O)(=O)c1cccc(Nc2nccc(-c3nn(Cc4cccnc4)c4ccccc34)n2)c1	8.28 µM	5.27 µM	Ki [3]: 4.53 µM; Ki [4]: 0.314 µM; Ratio Ki [6]: 14; Ki [5]: > 5 µM
c1ccc(Cn2c(Nc3ccccc3)nc3ncccc32)cc1	64.7 µM	52.5 µM	–
Oc1ccc(Nc2nc3ncccc3n2Cc2ccccc2)cc1	72.6 µM	52.5 µM	–
CCc1nn(-c2ccnc(Nc3ccc(S(N)(=O)=O)cc3)n2)c2ncccc12	6.34 µM	0.88 µM	–
CCn1nc(-c2ccnc(Nc3ccc(S(N)(=O)=O)cc3)n2)c2ccccc21	2.05 µM	2.28 µM	Ki [3]: 0.055 µM; Ki [4]: 0.253 µM; Ki [5]: > 5 µM
Cc1nn(-c2ccnc(Nc3ccc(S(N)(=O)=O)cc3)n2)c2ncccc12	8.84 µM	8.64 µM	–
NS(=O)(=O)c1ccc(Nc2nccc(-c3nn(Cc4cccnc4)c4ccccc34)n2)cc1	5.13 µM	2.63 µM	Ki [3]: 0.287 µM; Ki [4]: 0.207 µM; Ki [5]: > 5 µM
Cc1ccc(Nc2nccc(-c3nn(C)c4ccccc34)n2)cc1	8.64 µM	6.1 µM	–
CCn1nc(-c2ccnc(Nc3ccc([N+](=O)[O-])cc3)n2)c2ccccc21	4.06 µM	24 µM	–
CCc1nn(-c2ccnc(Nc3cccc(S(N)(=O)=O)c3)n2)c2ncccc12	65.1 µM	73.2 µM	–
COc1ccc(Nc2nc3ncccc3n2Cc2ccccc2)cc1	87.3 µM	59.1 µM	–
NS(=O)(=O)c1cccc(Nc2nccc(-n3ncc4ccccc43)n2)c1	0.75 µM	5.56 µM	Activity [7]: Active; Activity [8]: Active; Activity [9]: Active; Ki [3]: 0.053 µM; Activity [10]: Active; inhibition [11]: inactive; Activity [12]: inactive; Ki [4]: 0.017 µM; inhibition [13]: Active; Activity [14]: inactive; Activity [15]: Active; Ki [5]: > 5 µM
Brc1cccc(Nc2nc3ncccc3n2Cc2ccccc2)c1	77.7 µM	78.7 µM	–
